Only a selection was taken, and hits are over-represented in it overall.
Lung fibro prol = blocks proliferation of human lung fibroblasts. LL 47 human lung fibroblast viability, ATP luminescence; hits give low values. viability, % at 10 µM. 85,000 tested, 1.1% active;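 active = viability at or below 50% in the single dose screen; inactive = viability above 50%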;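 also: compound exposure lasted 72 h before the ATP readout; 100% = median luminescence of untreated cell-only wells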
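Benchmarks: Cell-only wells, no compound | Test system: LL 47 human lung fibroblasts, passage 12 or lower | Input: 1,150 cells/well | Measured by: CellTiter-Glo luminescence measuring cellular ATP | Medium: IMEM, 15% FBS supplement | Schedule: Overnight attachment after seeding, then 72 h compound exposure at 37 °C | Doses: Compound addition at 0.1% DMSO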
HUVEC prolif 384 = blocks proliferation of human endothelial cells. AID 648. HUVEC proliferation, CellTiter-Glo luminescence, 72 h; hits give low values. viability, % at 10 µM (by protocol). 86,000 tested, 1.1% active;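 active = viability at or below 30%; inactive = viability above 30%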;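 also: 100% = median luminescence of DMSO-only cell control wells on each plate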
H69AR growth 86K = blocks growth of human H69AR lung tumor cells | 85,000 tested, 6% active | H69AR lung tumor viability, ATP luminescence, 72 h; hits give low values | viability, % at 10 µM | AID 598;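 active = viability at or below 40%; inactive = viability above 40%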;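 also: multidrug resistant small cell line overexpressing MRP-1 efflux transporter; 100% = mean luminescence of untreated control wells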
PTEN del growth = PTEN-deleted cell growth suppression; HCT116 PTEN-null viability, CellTiter-Glo, 60 h; hits give low values; viability, % at 10 µM; 140,000 tested, 1.2% active;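 active = viability at or below a set limit, 4 SD under the median of all tested compounds, cut at about 3.7% in these data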;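 also: PTEN knockout HCT116 line with beta catenin targeted HCT116 as companion control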
HCT116 bCat-KO = beta-catenin-lacking colon tumor cell growth suppression | HCT116 beta-catenin knockout viability, CellTiter-Glo, 60 h; hits give low values | 140,000 tested, 1.5% active | AID 818 | viability, % at 10 µM;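 active = viability at or under a set limit, the compound median less 4 SD, cut at about 6% in these data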;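 also: 0% = Hyamine 1622 control at 20 µM and 100% = untreated cell control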
* marks the source's active call; other numbers are inactive results.

For CCOC(=O)c1cnc(SCC(=O)Nc2sc(C)c(C)c2C#N)nc1N the results were Lung fibro prol 52, HUVEC prolif 384 61, H69AR growth 86K 94, PTEN del growth 3.1* and HCT116 bCat-KO 2.8*.
For C=CCn1c(SCC(=O)Nc2cc(C)on2)nc2sc(C)c(C)c2c1=O the results were Lung fibro prol 91, HUVEC prolif 384 97, H69AR growth 86K 28*, PTEN del growth 57 and HCT116 bCat-KO 78.
For Cc1ccc(S(=O)(=O)Nc2ccccc2CNc2cccc(C)n2)cc1 the results were PTEN del growth 73 and HCT116 bCat-KO 86.
For O=C(N/N=C/c1c(Cl)cccc1Cl)c1ccc(F)cc1 the results were PTEN del growth 92 and HCT116 bCat-KO 98.
`COc1cccc(C(=O)N/N=C(/CCC(=O)O)c2ccccc2)c1` gave PTEN del growth 103 and HCT116 bCat-KO 107.
CCC(C)COC(=O)C(C#N)c1nc2ccccc2nc1N1CCCCC1 (centres undefined) was read as Lung fibro prol 98, HUVEC prolif 384 104, H69AR growth 86K 82, PTEN del growth 76 and HCT116 bCat-KO 74.
Cn1c(=O)c2c(SCC(=O)N3CCOCC3)nc(CC(C)(C)C)nc2n(C)c1=O was read as Lung fibro prol 35*, HUVEC prolif 384 45, H69AR growth 86K 24*, PTEN del growth 61 and HCT116 bCat-KO 49.
For Cc1ccc(S(=O)(=O)Cc2ccc(C(=O)N3CCN(c4cc(C)ccc4C)CC3)o2)cc1 the results were Lung fibro prol 73, HUVEC prolif 384 62, H69AR growth 86K 17*, PTEN del growth 33 and HCT116 bCat-KO 34.
`Cc1c(C(=O)NC2CCCc3ccccc32)oc2ccc(S(=O)(=O)N3CCCCC3)cc12` (centres undefined) gave PTEN del growth 57 and HCT116 bCat-KO 58.
Cc1ccc(N=Nc2c(C)[nH][nH]c2=O)c(C)c1 was read as Lung fibro prol 91, HUVEC prolif 384 13*, H69AR growth 86K 24*, PTEN del growth 33 and HCT116 bCat-KO 37.
`O=C(NNC(=O)[C@@H]1CCCC[C@@H]1C(=O)O)Nc1ccccc1` gave PTEN del growth 101 and HCT116 bCat-KO 94.
For CCN(CC)S(=O)(=O)c1cccc(-c2nnc(SC(C)C(=O)NCCC3=CCCCC3)o2)c1 (centres undefined) the results were Lung fibro prol 94, HUVEC prolif 384 79, H69AR growth 86K 33*, PTEN del growth 39 and HCT116 bCat-KO 26.
For COc1ccc2[nH]c(=O)c(CN(Cc3nnnn3Cc3ccco3)C3CCCCC3)cc2c1 the results were Lung fibro prol 97, HUVEC prolif 384 69, H69AR growth 86K 38*, PTEN del growth 67 and HCT116 bCat-KO 76.
CCOc1cc(/C=C(\C#N)C(=O)NCC2CCCO2)ccc1O (centres undefined) was read as PTEN del growth 101 and HCT116 bCat-KO 88.
Cc1sc(NC(=O)c2ccc(OCC(C)C)cc2)c(C(N)=O)c1-c1ccc(Cl)cc1Cl was read as PTEN del growth 39 and HCT116 bCat-KO 16.
For Cn1c(=O)c2c(nc(Br)n2CC(=O)C23CC4CC(CC(C4)C2)C3)n(C)c1=O the results were Lung fibro prol 98, HUVEC prolif 384 82, H69AR growth 86K 32*, PTEN del growth 76 and HCT116 bCat-KO 69.
Screening CC(=O)Nc1nnc(SCc2ccccc2F)s1 returned Lung fibro prol 100, HUVEC prolif 384 91, H69AR growth 86K 91, PTEN del growth 111 and HCT116 bCat-KO 98.
CCCN(CCC)S(=O)(=O)c1ccc(NC(=O)c2cc(C(=O)OC)cc([N+](=O)[O-])c2)cc1 was read as PTEN del growth 73 and HCT116 bCat-KO 65.
`CCOC(=O)c1cnc(Nc2nc3ccccc3o2)nc1CN1CCN(C)CC1` gave PTEN del growth 79 and HCT116 bCat-KO 76.
Cc1ccccc1OCC(=O)OCC(=O)NCc1cccs1 was read as PTEN del growth 91 and HCT116 bCat-KO 107.
Screening CC(C)=NOc1cc(NC(=O)CCl)cc([N+](=O)[O-])c1 returned PTEN del growth 3.0* and HCT116 bCat-KO 3.3*.
Screening Cc1cc(=O)oc2cc(OCC3CC(c4ccccc4)=NO3)ccc12 (centres undefined) returned Lung fibro prol 91, HUVEC prolif 384 64, H69AR growth 86K 24*, PTEN del growth 43 and HCT116 bCat-KO 40.

Assay outcomes deposited in PubChem BioAssay by SRMLSC.
